# Laboratory results from ChEMBL document CHEMBL1147907, “Structure-based discovery of new small molecule inhibitors of low molecular weight protein tyrosine phosphatase” (Eur J Med Chem, 2007).
# Active and inactive are the calls of the source. No cut-off for these calls is given here.
# Biological target: T1, Low molecular weight phosphotyrosine protein phosphatase (Bos taurus) (UniProt P11064)
# T1 sequence (whole entry): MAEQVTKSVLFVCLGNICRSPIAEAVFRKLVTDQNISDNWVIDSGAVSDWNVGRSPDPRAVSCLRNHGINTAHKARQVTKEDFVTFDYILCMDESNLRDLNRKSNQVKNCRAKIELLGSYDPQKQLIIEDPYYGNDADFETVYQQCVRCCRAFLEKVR
# Assay: (§1) Inhibition of bovine low molecular weight PTP expressed in Escherichia coli […] cells
# Procedure, shortened: (§2)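 Enzyme held at 10 nM; p-nitrophenyl phosphate substrate at five final concentrations (0.4, 0.8, 1.2, 1.6, 2.0 mM) against four to five inhibitor concentrations; inhibitors kept as 100 mM DMSO stocks. Run at 37 °C in 40 mM sodium acetate pH 5.0, 150 mM NaCl, 1 mM TCEP. p-Nitrophenolate release read at 405 nm; competitive Ki derived.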
row,Activity,Compound
1,inactive,Cc1cc(C(=S)N2CCOCC2)c(C)n1-c1ccc(C(=O)O)cc1
2,inactive,O=C(O)CC(O)c1nc2ccccc2[nH]1 (centres undefined)
3,inactive,Cc1cc[n+](CCCS(=O)(=O)O)c2ccccc12
4,inactive,CS(=O)(=O)N1CCCC(C(=O)NCc2ccccc2Cl)C1 (centres undefined)
5,inactive,O=C(O)C1CCC(CNCc2ccncc2)CC1 (centres undefined)
6,inactive,O=C(O)c1ccc2c(c1)C1C=CCC1C(C(=O)O)N2 (centres undefined)
7,inactive,Cc1ccc(N2C(=O)CC(N3CCC(C(=O)O)CC3)C2=O)cc1 (centres undefined)
8,inactive,CS(=O)(=O)N1CCN(C2=C(Cl)C(=O)c3ccccc3C2=O)CC1
9,inactive,O=[N+]([O-])c1ccc(C2=Nn3c(nnc3-c3ccccc3)SC2)cc1
10,inactive,O=C(O)COc1ccc2c(c1)C(=O)CC1(CCCCC1)O2
11,inactive,CCCOc1ccc(N2C(=O)CC(N3CCC(C(=O)O)CC3)C2=O)cc1 (centres undefined)
12,inactive,Cc1ccc2nc(-c3cccnc3)cc(C(=O)Nc3ccc(CC(=O)O)cc3)c2c1
13,inactive,COc1ccc(CN2CCN(S(C)(=O)=O)CC2)cc1OC
14,inactive,O=C(O)c1ccc(C2(c3ccc(C(=O)O)cc3)OC(=O)c3ccccc32)cc1
15,inactive,O=C(O)C1CSC(c2cc(Br)ccc2O)N1 (centres undefined)
16,inactive,O=C(O)c1ccc2c(c1)c1c3n2CCNC3CCC1 (centres undefined)
17,inactive,O=C(O)C1CC(=O)N(C2CCCCCC2)C1 (centres undefined)
18,inactive,O=C(O)C1CCN(S(=O)(=O)c2cccc3nsnc23)CC1

# Biological target: T2, Low molecular weight phosphotyrosine protein phosphatase (Bos taurus, UniProt P11064)
# T2 sequence (P11064 whole entry): T1 sequence (whole entry)
# Assay: as §1
# Procedure, shortened: as §2
row,Ki [µM],Compound
1,240,O=C(O)c1ccc2[nH]c3c(c2c1)CSCC3
2,880,O=C(O)Cc1ccc(C2C(=O)C3SC=CC3NC2=S)cc1 (centres undefined)
3,610,CCn1c2c(c3cc(C(=O)O)ccc31)CCCC2=O
4,11,O=C1N=C(Cc2cccn2-c2ccc(C(=O)O)cc2)C(=O)N1
5,> 1000,O=C(O)c1ccc2[nH]c3c(c2c1)CCCC3
6,> 1000,O=C(O)CCC(=O)N1CCc2cc(S(=O)(=O)NCc3cccs3)ccc21
7,> 1000,Cn1c(=O)oc2cc(S(=O)(=O)N3CCC(C(=O)O)CC3)ccc21
8,9,O=C(O)c1ccc2c(c1)C1C=CCC1C(c1cccc(Br)c1)N2 (centres undefined)
9,170,CCn1c2ccc(CC(=O)O)cc2c2cc(CC(=O)O)ccc21
10,> 1000,O=C(O)CCC(=O)N1N=C(c2ccccc2)CC1c1ccccc1F (centres undefined)
11,60,O=C(O)Cc1ccc2c(c1)[nH]c1ccc(Br)cc12
12,> 1000,O=C(O)c1ccc(-n2nc(C(F)(F)F)c3c2CCCC3)cc1
13,> 1000,O=C(O)c1ccc2c(c1)C1C=CCC1C(c1ccccc1)N2 (centres undefined)
14,910,O=C(O)c1ccc(C2Nc3c(F)cc(F)cc3C3C=CCC32)cc1 (centres undefined)
15,50,O=C(O)c1ccc2c(c1)C1C=CCC1C(c1ccccc1C(F)(F)F)N2 (centres undefined)

row,Compound,Ki [µM]
1,O=C(O)c1ccc2c(c1)C1C=CCC1C(c1cccnc1)N2 (centres undefined),> 1000
